# Results reported in ChEMBL document CHEMBL2169867, “Novel β-amino acid derivatives as inhibitors of cathepsin A” (J Med Chem, 2012).
# Calls of active or inactive are those of the source. No cut-off for these calls is given here.
# Key:
# [1] = target: T1, Lysosomal protective protein (Homo sapiens, UniProt P10619); assay: Inhibition of human recombinant Myc-His10-tagged cathepsin A expressed in baculovirus infected Sf9 cells using BodipyFL labeled bradykinin as substrate incubated for 15 mins prior to substrate addition measured after 15 mins by fluorimetric analysis
# T1 sequence (P10619 whole entry): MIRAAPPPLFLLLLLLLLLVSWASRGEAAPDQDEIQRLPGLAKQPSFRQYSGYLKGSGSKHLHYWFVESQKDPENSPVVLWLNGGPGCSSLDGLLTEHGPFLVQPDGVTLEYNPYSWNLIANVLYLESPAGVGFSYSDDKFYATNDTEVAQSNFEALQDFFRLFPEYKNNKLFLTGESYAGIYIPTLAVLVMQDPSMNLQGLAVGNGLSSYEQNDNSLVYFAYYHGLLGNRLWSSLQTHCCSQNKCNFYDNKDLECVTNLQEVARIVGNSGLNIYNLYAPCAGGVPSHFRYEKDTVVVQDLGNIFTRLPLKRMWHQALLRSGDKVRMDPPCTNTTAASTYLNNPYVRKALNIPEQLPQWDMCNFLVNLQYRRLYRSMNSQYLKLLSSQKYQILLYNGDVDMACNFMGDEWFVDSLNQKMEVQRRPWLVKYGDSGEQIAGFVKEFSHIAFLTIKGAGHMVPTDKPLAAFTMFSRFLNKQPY
# [2] = test system: Mus musculus; assay: Ratio of left ventricular wet weight to body weight in B6.129P2-ApoE/J mouse at 100 mg/kg/day, po administered BID after 4 weeks (reference value: 5.99 0.28 mg/g); format: functional
# [3] = test system: Mus musculus; assay: Cardioprotective activity against angiotensin 2-induced cardiac hypertrophy in B6.129P2-ApoE/J mouse assessed as mean arterial pressure at 100 mg/kg/day, po administered BID after 4 weeks (reference value: 99.03 6.82 mmHg); format: functional, Heart
# [4] = test system: Mus musculus; assay: Toxicity in B6.129P2-ApoE/J mouse assessed as body weight at 100 mg/kg/day, po administered BID after 4 weeks (reference value: 30.48 0.52 g); format: organism-based; design: route oral; conditions: in vivo, 672 h
# [5] = test system: Mus musculus; assay: Cardioprotective activity against angiotensin 2-induced cardiac hypertrophy in B6.129P2-ApoE/J mouse assessed as left ventricular relaxation time at 100 mg/kg/day, po administered BID after 4 weeks (reference value: 8.73 0.41 ms); format: functional, Heart left ventricle
# [6] = test system: Mus musculus; assay: Cardioprotective activity against angiotensin 2-induced cardiac hypertrophy in B6.129P2-ApoE/J mouse assessed as left ventricular end systolic pressure at 100 mg/kg/day, po administered BID after 4 weeks (reference value: 139.36 9.79 mmHg); format: functional, Heart left ventricle
# [7] = test system: Mus musculus; assay: Cardioprotective activity against angiotensin 2-induced cardiac hypertrophy in B6.129P2-ApoE/J mouse assessed as ejection fraction at 100 mg/kg/day, po administered BID after 4 weeks (reference value: 51.14 2.49 %); format: functional, Heart
# [8] = test system: Mus musculus; assay: Cardioprotective activity against angiotensin 2-induced cardiac hypertrophy in B6.129P2-ApoE/J mouse assessed as heart rate at 100 mg/kg/day, po administered BID after 4 weeks (reference value: 403.23 7.98 bpm); format: functional
# [9] = test system: Mus musculus; assay: Cardioprotective activity against angiotensin 2-induced cardiac hypertrophy in B6.129P2-ApoE/J mouse assessed as left ventricular end diastolic pressure at 100 mg/kg/day, po administered BID after 4 weeks (reference value: 15.49 1.95 mmHg); format: functional, Heart left ventricle
# [10] = test system: Mus musculus; assay: Cardioprotective activity against angiotensin 2-induced cardiac hypertrophy in B6.129P2-ApoE/J mouse assessed as left ventricular wet weight at 100 mg/kg/day, po administered BID after 4 weeks (reference value: 182.03 […]); format: functional, Heart left ventricle
# [11] = Permeability across human Caco2 cells; format: ADME, cell-based; conditions: Caco-2, read-out: permeability
# [12] = target: Cathepsin A (Homo sapiens); assay: Inhibition of cathepsin A
# [13] = target: Neprilysin (Homo sapiens, UniProt P08473); assay: Inhibition of human recombinant NEP using Mca-RPPGFSAFK(Dnp)-OH as substrate incubated for 15 mins prior to substrate addition measured after 20 to 30 mins by fluorimetric analysis
# Sequence of Neprilysin (P08473 whole entry): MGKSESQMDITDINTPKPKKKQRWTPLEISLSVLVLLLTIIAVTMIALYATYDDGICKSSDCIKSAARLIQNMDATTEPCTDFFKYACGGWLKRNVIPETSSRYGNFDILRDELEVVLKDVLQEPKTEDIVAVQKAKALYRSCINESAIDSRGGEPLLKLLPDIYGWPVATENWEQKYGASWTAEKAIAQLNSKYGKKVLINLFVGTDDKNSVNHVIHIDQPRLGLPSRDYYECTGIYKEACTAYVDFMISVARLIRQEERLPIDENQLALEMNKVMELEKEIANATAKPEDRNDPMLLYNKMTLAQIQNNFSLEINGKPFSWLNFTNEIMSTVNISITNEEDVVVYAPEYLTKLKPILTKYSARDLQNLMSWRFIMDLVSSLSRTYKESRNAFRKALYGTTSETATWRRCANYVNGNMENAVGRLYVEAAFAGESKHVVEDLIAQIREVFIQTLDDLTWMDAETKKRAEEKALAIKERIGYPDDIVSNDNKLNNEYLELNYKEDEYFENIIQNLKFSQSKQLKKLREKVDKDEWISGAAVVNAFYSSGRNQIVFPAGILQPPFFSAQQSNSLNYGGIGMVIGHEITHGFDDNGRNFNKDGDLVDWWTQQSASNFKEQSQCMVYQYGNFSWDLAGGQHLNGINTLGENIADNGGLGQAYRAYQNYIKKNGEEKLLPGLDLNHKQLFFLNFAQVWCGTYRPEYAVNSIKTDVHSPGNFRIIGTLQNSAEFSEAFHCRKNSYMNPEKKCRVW
# Outline: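 Recombinant human NEP and inhibitor preincubated 15 min at room temperature in reaction buffer, then substrate added. Fluorescence read after 20-30 min at room temperature. % inhibition and IC50 calculated against internal high and low controls.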
# [14] = target: CYP3A4 (Homo sapiens, UniProt P08684); assay: (§1) Induction of CYP3A4 relative to control; format: ADME; conditions: human
# Sequence of CYP3A4 (P08684 whole entry): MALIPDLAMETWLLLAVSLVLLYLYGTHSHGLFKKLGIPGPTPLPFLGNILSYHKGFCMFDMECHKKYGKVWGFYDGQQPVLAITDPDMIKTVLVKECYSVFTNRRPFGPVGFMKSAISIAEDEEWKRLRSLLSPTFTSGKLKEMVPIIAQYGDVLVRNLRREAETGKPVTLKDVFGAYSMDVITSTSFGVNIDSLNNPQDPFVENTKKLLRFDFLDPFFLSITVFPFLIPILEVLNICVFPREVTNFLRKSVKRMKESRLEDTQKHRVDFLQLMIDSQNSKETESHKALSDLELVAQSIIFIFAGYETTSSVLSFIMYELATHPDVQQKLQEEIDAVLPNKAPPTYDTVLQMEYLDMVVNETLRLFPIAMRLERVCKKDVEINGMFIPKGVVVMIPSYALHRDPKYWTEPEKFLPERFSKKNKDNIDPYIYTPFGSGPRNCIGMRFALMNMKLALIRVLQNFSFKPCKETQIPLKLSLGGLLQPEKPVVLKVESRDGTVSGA
# [15] = Cmax in Sprague-Dawley rat heart at 10 mg/kg, po; format: ADME, organism-based; design: dose 10 mg/kg, route oral
# Outline: (§2)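 Male Sprague-Dawley rats; single oral 10 mg/kg in glycofurol 75 (19%)/Cremophor RH40 (6%)/water (75%). Plasma and heart sampled at eight time points over 24 h, three animals per time point, nonserial design. Heart homogenized with water (2 g per 1 g tissue). Concentrations measured by LC-MS/MS with a structurally related internal standard; AUC(0-inf) taken from plasma concentration-time curves.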
# [16] = test system: Rattus norvegicus; assay: Antihypertensive activity in Wistar rat assessed as bradykinin-dependent diuresis at 1 mg/kg, iv administered as bolus measured as urine flow rate (reference value: 11.6 uL/min); format: functional
# [17] = test system: Rattus norvegicus; assay: Effect on glomerular filtration rate in Wistar rat assessed as change in creatinine excretion at 30 mg/kg, po relative to vehicle-treated control; format: functional, organism-based; design: dose 30 mg/kg
# Outline: (§3)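 Male Wistar rats dosed po at 30 mg kg⁻¹ day⁻¹. Urine collected over 6 h before and after treatment. Bradykinin measured by commercial RIA; creatinine excretion also determined. Mean ± SEM, n = 9-10; paired t test.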
# [18] = target: Cytochrome P450 3A4 (Homo sapiens, UniProt P08684); assay: as §1; format: ADME
# Sequence of Cytochrome P450 3A4 (P08684 whole entry): as above
# [19] = test system: Rattus norvegicus; assay: Antihypertensive activity in Wistar rat assessed as increase in bradykinin level in urine at 30 mg/kg, po relative to vehicle-treated control; format: functional; outline: as §3
# [20] = Cmax in Sprague-Dawley rat plasma at 10 mg/kg, po; format: ADME, organism-based; design: dose 10 mg/kg, route oral; outline: as §2
# [21] = AUC (0 to infinity) in Sprague-Dawley rat heart at 10 mg/kg, po; format: ADME, organism-based; design: time infinity, dose 10 mg/kg, route oral; outline: as §2
# [22] = AUC (0 to infinity) in Sprague-Dawley rat plasma at 10 mg/kg, po; format: ADME, organism-based; design: time infinity, dose 10 mg/kg, route oral; outline: as §2
compound,measurement,setting,value
O=C(O)CC(NC(=O)c1cc(=O)n(-c2ccccc2)[nH]1)c1ccc(Oc2ccccc2)cc1 (racemic),IC50,[1],0.2 µM
Cc1cccc([C@H](CC(=O)O)NC(=O)c2cc(=O)n(-c3ccccc3F)[nH]2)c1,IC50,[1],0.252 µM
Cc1ccc(F)cc1C(CC(=O)O)NC(=O)c1cc(=O)n(-c2ccccc2F)[nH]1 (racemic),IC50,[1],0.076 µM
CC(=O)S[C@@H]1CC2=CC(=O)CC[C@]2(C)[C@H]2CC[C@@]3(C)[C@@H](CC[C@@]34CCC(=O)O4)[C@H]12 [SPIRONOLACTONE],Ratio,[2],5.07 mg/g
same,Activity,[3],103.99 mmHg
same,Activity,[4],28.84 g
same,Time,[5],7.52 ms
same,Activity,[6],137.39 mmHg
same,Activity,[7],58.59%
same,Activity,[8],410.78 bpm
same,Activity,[9],14.93 mmHg
same,Activity,[10],145.96 mg
Cc1ccc(C)c(-n2[nH]c(C(=O)NC(CC(=O)O)c3ccc(F)cc3)cc2=O)c1 (racemic),IC50,[1],5.38 µM
O=C(O)CC(NC(=O)c1cc(=O)n(-c2ccccc2F)[nH]1)c1ccccc1 (racemic),IC50,[1],0.226 µM
COc1ccccc1[C@H](CC(=O)O)NC(=O)c1cc(=O)n(-c2ccccc2F)[nH]1,IC50,[1],0.357 µM
Cc1ccccc1[C@H](CC(=O)O)NC(=O)c1cc(OCC(=O)C(C)(C)C)n(-c2ccccc2F)n1,Papp,[11],> 2 ×10⁻⁶ cm/s
same,IC50,[1],0.003 µM
Cc1ccccc1[C@H](CC(=O)O)NC(=O)c1cc(OCC2CC2)n(-c2ccccc2F)n1,IC50,[12],0.015 µM
same,IC50,[13],27 µM
same,Emax,[14],72%
same,IC50,[1],0.015 µM
O=C(O)CC(NC(=O)c1cc(=O)n(-c2ccc(Cl)cc2)[nH]1)c1cc(Cl)ccc1Cl (racemic),IC50,[13],0.3 µM
same,IC50,[1],> 30 µM
CC(C)(C)[C@H](O)COc1cc(C(=O)N[C@@H](CC(=O)O)c2ccc(Cl)cc2Cl)nn1-c1ccccc1F,IC50,[1],0.07 µM
Cc1ccccc1[C@H](CC(=O)O)NC(=O)c1nn(-c2ccccc2)cc1O,IC50,[1],0.11 µM
Cc1ccccc1[C@H](CC(=O)O)NC(=O)c1cc(=O)n(-c2ccccc2Cl)[nH]1,IC50,[1],0.057 µM
COc1cn(-c2ccccc2)nc1C(=O)N[C@@H](CC(=O)O)c1ccccc1C,IC50,[1],0.1 µM
CCOc1cc(C(=O)N[C@@H](CC(=O)O)c2ccccc2C)nn1-c1ccccc1F,IC50,[12],0.015 µM
same,Emax,[14],51%
same,IC50,[1],0.015 µM
Cc1ccccc1[C@H](CC(=O)O)NC(=O)c1cc(=O)n(-c2ccccc2)[nH]1,IC50,[1],0.07 µM
O=C(O)CC(NC(=O)c1cc(=O)n(-c2ccccc2)[nH]1)c1cccc(Cl)c1Cl (racemic),IC50,[13],< 0.06 µM
same,IC50,[1],0.1 µM
Cc1ccccc1[C@H](CC(=O)O)NC(=O)c1cc(=O)n(-c2ccc(F)cc2)[nH]1,IC50,[1],0.087 µM
Cc1ccc([C@H](CC(=O)O)NC(=O)c2cc(=O)n(-c3ccccc3F)[nH]2)cc1,IC50,[1],0.274 µM
O=C(O)C[C@H](NC(=O)c1cc(=O)n(-c2ccccc2F)[nH]1)c1ccccc1C(F)(F)F,IC50,[1],0.375 µM
CC(C)(C)[C@@H](O)COc1cc(C(=O)N[C@@H](CC(=O)O)c2ccc(Cl)cc2Cl)nn1-c1ccccc1F,IC50,[13],> 1 µM
same,inhibition,[13],inactive
same,Cmax,[15],872 ng/mL
same,Papp,[11],> 2 ×10⁻⁶ cm/s
same,Activity,[16],36.5 µL/min
same,Activity,[17],inactive
same,Activity,[18],Not Active
same,fold change (FC),[19],2
same,IC50,[1],0.05 µM
same,Cmax,[20],2670 ng/mL
same,AUC(0-inf),[21],2600 ng·h/mL
same,AUC(0-inf),[22],9300 ng·h/mL
COc1c(Cl)c(C(=O)N[C@@H](CC(=O)O)c2ccccc2C)nn1-c1ccccc1F,IC50,[1],0.11 µM
COc1c(F)c(C(=O)N[C@@H](CC(=O)O)c2ccccc2C)nn1-c1ccccc1F,IC50,[1],0.03 µM
Cc1ccc(C)c(-n2[nH]c(C(=O)NC(CC(=O)O)c3ccc(-c4ccccc4)cc3)cc2=O)c1 (racemic),IC50,[1],0.803 µM
O=C(O)CC(NC(=O)c1cc(=O)n(-c2ccc(F)cc2F)[nH]1)c1cccc(Cl)c1Cl (racemic),IC50,[1],0.12 µM
Cc1ccccc1[C@@H](CC(=O)O)NC(=O)c1cc(=O)n(-c2ccccc2)[nH]1,IC50,[1],7.8 µM
Cc1ccccc1[C@H](CC(=O)O)NC(=O)c1cc(OC[C@@H](O)C(C)(C)C)n(-c2ccccc2F)n1,IC50,[1],0.01 µM
O=C(O)CC(NC(=O)c1cc(=O)n(-c2ccccc2F)[nH]1)c1ccc(-c2ccc(F)cc2)cc1 (racemic),IC50,[1],0.025 µM
Cc1ccccc1[C@H](CC(=O)O)NC(=O)c1cc(=O)n(-c2cccc(F)c2)[nH]1,IC50,[1],0.059 µM
CC(C)(C)C(=O)COc1cc(C(=O)N[C@@H](CC(=O)O)c2ccc(Cl)cc2Cl)nn1-c1ccccc1F,Papp,[11],> 2 ×10⁻⁶ cm/s
same,IC50,[1],0.06 µM
Cc1ccccc1[C@H](CC(=O)O)NC(=O)c1cc(OC[C@H](O)C(C)(C)C)n(-c2ccccc2F)n1,IC50,[13],> 1 µM
same,inhibition,[13],inactive
same,Cmax,[15],426 ng/mL
same,Papp,[11],> 2 ×10⁻⁶ cm/s
same,Activity,[16],27.7 µL/min
same,Activity,[17],inactive
same,Activity,[18],Not Active
same,fold change (FC),[19],2
same,Cmax,[20],1360 ng/mL
same,AUC(0-inf),[21],1600 ng·h/mL
same,AUC(0-inf),[22],5300 ng·h/mL
Cc1ccccc1[C@H](CC(=O)O)NC(=O)c1cc(=O)n(-c2cccc(Cl)c2)[nH]1,IC50,[1],0.102 µM
